Results taken from ChEMBL document CHEMBL1121742, “Synthesis and antibacterial activity of some ester, amides, and hydrazides of 3-carboxyrifamycin S. Relationship between structure and activity of ansamycins” (1981).
Converted amounts (≈) assume the structure as drawn.

Key:
Salmonella paratyphi = test: Minimum inhibitory concentration of compound tested for antibacterial activity against Salmonella paratyphi BO 248 K(Sclavo); type: functional, Salmonella enterica subsp. enterica serovar Paratyphi A; settings: Salmonella enterica
Klebsiella pneumoniae [1] = test: Minimum inhibitory concentration of compound tested for antibacterial activity against Klebsiella pneumoniae ottaviani; type: functional
How it was run: (§1)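 MIC by serial dilution in liquid medium in test tubes. Medium was brain-heart infusion and the inoculum was 10⁶ cells/mL. Tubes were incubated at 35 °C for 24 h. MIC was taken as the lowest antibiotic concentration preventing visible growth.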

Staphylococcus aureus = test: Minimum inhibitory concentration of compound tested for antibacterial activity against Staphylococcus aureus 209 P(FDA); type: functional; how it was run: as §1
Escherichia coli [2] = test: Minimum inhibitory concentration of compound tested for antibacterial activity against Escherichia coli ML/35; type: functional; how it was run: as §1
Klebsiella pneumoniae [3] = test: Minimum inhibitory concentration of compound tested for antibacterial activity against Klebsiella pneumoniae ottaviani; 25-50; type: functional; how it was run: as §1
Escherichia coli [4] = test: Minimum inhibitory concentration of compound tested for antibacterial activity against Escherichia coli ML/35; 25-50; type: functional; how it was run: as §1

## CO[C@H]1/C=C/O[C@@]2(C)Oc3c(C)c(O)c4c(O)c(cc(O)c4c3C2=O)NC(=O)/C(C)=C\C=C\[C@H](C)[C@H](O)[C@@H](C)[C@@H](O)[C@@H](C)[C@H](OC(C)=O)[C@@H]1C [RIFAMYCIN]
Salmonella paratyphi
  MIC: 100 µg/mL (≈ 143 µM)
Klebsiella pneumoniae [1]
  MIC: 100 µg/mL (≈ 143 µM)
Staphylococcus aureus
  MIC: < 0.005 µg/mL
Escherichia coli [2]
  MIC: 100 µg/mL (≈ 143 µM)

## COC1/C=C/OC2(C)Oc3c(C)c(O)c4c(c3C2=O)C(=O)C(C(=O)NN(C)C)=C(NC(=O)/C(C)=C\C=C\C(C)C(O)C(C)C(O)C(C)C(OC(C)=O)C1C)C4=O (stereo unspecified)
Salmonella paratyphi
  MIC: > 50 µg/mL
Klebsiella pneumoniae [1]
  MIC: > 50 µg/mL
Staphylococcus aureus
  MIC: < 0.005 µg/mL
Escherichia coli [2]
  MIC: > 50 µg/mL

## COC1/C=C/OC2(C)Oc3c(C)c(O)c4c(c3C2=O)C(=O)C(C(=O)N(C)C)=C(NC(=O)/C(C)=C\C=C\C(C)C(O)C(C)C(O)C(C)C(OC(C)=O)C1C)C4=O (stereo unspecified)
Salmonella paratyphi
  MIC: > 50 µg/mL
Klebsiella pneumoniae [1]
  MIC: > 50 µg/mL
Staphylococcus aureus
  MIC: 0.025 µg/mL (≈ 0.0326 µM)
Escherichia coli [2]
  MIC: > 50 µg/mL

## CO[C@H]1/C=C/O[C@@]2(C)Oc3c(C)c(O)c4c(O)c(c(/C=N/N5CCN(C)CC5)c(O)c4c3C2=O)NC(=O)/C(C)=C\C=C\[C@H](C)[C@H](O)[C@@H](C)[C@@H](O)[C@@H](C)[C@H](OC(C)=O)[C@@H]1C [RIFAMPIN]
Salmonella paratyphi
  MIC: 12 µg/mL (≈ 14.6 µM)
Klebsiella pneumoniae [1]
  MIC: 25 µg/mL (≈ 30.4 µM)
Staphylococcus aureus
  MIC: ~0.025 µg/mL (≈ 0.0304 µM)
Escherichia coli [2]
  MIC: 6 µg/mL (≈ 7.29 µM)

## COC1/C=C/OC2(C)Oc3c(C)c(O)c4c(c3C2=O)C(=O)C(C(=O)N2CCN(C)CC2)=C(NC(=O)/C(C)=C\C=C\C(C)C(O)C(C)C(O)C(C)C(OC(C)=O)C1C)C4=O (stereo unspecified)
Salmonella paratyphi
  MIC: > 50 µg/mL
Klebsiella pneumoniae [1]
  MIC: > 50 µg/mL
Staphylococcus aureus
  MIC: 0.1 µg/mL (≈ 0.122 µM)
Escherichia coli [2]
  MIC: > 50 µg/mL

## COC1/C=C/OC2(C)Oc3c(C)c(O)c4c(c3C2=O)C(=O)C(C(=O)Nc2ccc(Br)cc2)=C(NC(=O)/C(C)=C\C=C\C(C)C(O)C(C)C(O)C(C)C(OC(C)=O)C1C)C4=O (stereo unspecified)
Salmonella paratyphi
  MIC: > 50 µg/mL
Klebsiella pneumoniae [1]
  MIC: > 50 µg/mL
Staphylococcus aureus
  MIC: 0.1 µg/mL (≈ 0.112 µM)
Escherichia coli [2]
  MIC: > 50 µg/mL

## COC1/C=C/OC2(C)Oc3c(C)c(O)c4c(c3C2=O)C(=O)C(C(=O)N(C)N2CCCCC2)=C(NC(=O)/C(C)=C\C=C\C(C)C(O)C(C)C(O)C(C)C(OC(C)=O)C1C)C4=O (stereo unspecified)
Salmonella paratyphi
  MIC: > 50 µg/mL
Klebsiella pneumoniae [1]
  MIC: > 50 µg/mL
Staphylococcus aureus
  MIC: ~0.03 µg/mL (≈ 0.0359 µM)
Escherichia coli [2]
  MIC: > 50 µg/mL

## COC1/C=C/OC2(C)Oc3c(C)c(O)c4c(c3C2=O)C(=O)C(C(=O)OCC(O)CO)=C(NC(=O)/C(C)=C\C=C\C(C)C(O)C(C)C(O)C(C)C(OC(C)=O)C1C)C4=O (stereo unspecified)
Salmonella paratyphi
  MIC: > 50 µg/mL
Klebsiella pneumoniae [1]
  MIC: > 50 µg/mL
Staphylococcus aureus
  MIC: ~0.5 µg/mL (≈ 0.614 µM)
Escherichia coli [2]
  MIC: > 50 µg/mL

## COC(=O)C1=C2NC(=O)/C(C)=C\C=C\C(C)C(O)C(C)C(O)C(C)C(OC(C)=O)C(C)C(OC)/C=C/OC3(C)Oc4c(C)c(O)c(c(c4C3=O)C1=O)C2=O (stereo unspecified)
Salmonella paratyphi
  MIC: ~50 µg/mL (≈ 66.3 µM)
Klebsiella pneumoniae [3]
  MIC: 25 µg/mL (≈ 33.2 µM)
Staphylococcus aureus
  MIC: 0.05 µg/mL (≈ 0.0663 µM)
Escherichia coli [4]
  MIC: 25 µg/mL (≈ 33.2 µM)
